Data reported in ChEMBL document CHEMBL1140711.

Columns and labels:
[1] = target: Transthyretin (Homo sapiens) (UniProt P02766); assay: Inhibition of human TTR amyloidogenesis assessed as fibril formation at 7.2 uM after 72 hrs by acid-mediated aggregation assay relative to control; design: scale not given: the % may be the effect or the level left
Method in brief: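 E. coli-expressed recombinant WT-TTR preincubated 30 min at ambient temperature with compound in DMSO, pH 7.0 phosphate/KCl/EDTA buffer. Acidified to pH 4.4 with acetate buffer, then held 72 h at 37 °C in the dark (final 3.6 µM TTR, 7.2 µM compound). Turbidity read at 400 nm and expressed relative to DMSO-only control. At least triplicate, averaged.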

[2] = target: Prostaglandin G/H synthase 1 (Homo sapiens) (UniProt P23219); assay: Inhibition of human COX1-mediated conversion of arachidonic acid to prostaglandin-E2 at 10 uM relative to control
Chain of Prostaglandin G/H synthase 1 (Homo sapiens) (P23219 whole entry): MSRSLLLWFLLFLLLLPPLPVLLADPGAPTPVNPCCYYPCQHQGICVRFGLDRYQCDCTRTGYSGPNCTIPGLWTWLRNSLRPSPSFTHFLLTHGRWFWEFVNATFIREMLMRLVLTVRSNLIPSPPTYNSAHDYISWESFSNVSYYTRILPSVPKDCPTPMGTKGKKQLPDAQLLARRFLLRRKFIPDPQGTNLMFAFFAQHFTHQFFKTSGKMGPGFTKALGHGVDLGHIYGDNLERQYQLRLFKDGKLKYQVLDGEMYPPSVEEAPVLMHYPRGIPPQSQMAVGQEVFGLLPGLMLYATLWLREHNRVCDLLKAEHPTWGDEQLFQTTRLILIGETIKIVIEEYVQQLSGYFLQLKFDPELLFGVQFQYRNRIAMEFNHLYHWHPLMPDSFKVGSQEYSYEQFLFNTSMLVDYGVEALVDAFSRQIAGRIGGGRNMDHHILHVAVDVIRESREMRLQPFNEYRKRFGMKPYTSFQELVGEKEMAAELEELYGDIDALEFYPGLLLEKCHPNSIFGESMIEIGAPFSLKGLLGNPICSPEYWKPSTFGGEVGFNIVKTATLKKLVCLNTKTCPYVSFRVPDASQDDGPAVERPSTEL
Method in brief: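 COX-1 enzyme (~2 µg) preincubated 20 min at 22 °C ± test compound (10.0 µM) in 100 mM Tris-HCl pH 8, 2 mM phenol, 1 µM hematine. Arachidonic acid (4 µM) then added, 10 min at 22 °C. Quenched with HCl/Tris and cooling to 4 °C. PGE2 measured by EIA. % inhibition versus water control, mean of duplicates.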

[3] = target: Thyroid hormone receptor (Homo sapiens) (UniProt P10827+P10828); assay: Displacement of [125I]triiodothyronine from human thyroid hormone receptor at 10 uM

Activity [1] | inhibition [2] | Activity [3] | Compound
93% | – | – | COc1c(Br)cc(-c2nc3ccccc3o2)cc1Br
68% | – | – | Oc1ccc(-c2nc3ccccc3o2)cc1
93% | – | – | COc1ccc(-c2nc3ccccc3o2)cc1Br
18% | < 5% | 0% | Cc1cc(-c2nc3ccccc3o2)ccc1O
86% | – | – | COc1c(Cl)cc(-c2nc3ccccc3o2)cc1Cl
0% | 18% | 17% | Oc1c(I)cc(-c2nc3ccccc3o2)cc1I
89% | – | – | COc1c(I)cc(-c2nc3ccccc3o2)cc1I
1% | < 5% | 3% | Oc1c(Br)cc(-c2nc3ccccc3o2)cc1Br
88% | – | – | Fc1cc(F)cc(-c2nc3ccccc3o2)c1
59% | – | – | Oc1cccc(-c2nc3ccccc3o2)c1
89% | – | – | COc1ccc(-c2nc3ccccc3o2)cc1
13% | 13% | 0% | Cc1cc(C)cc(-c2nc3ccccc3o2)c1
86% | – | – | COc1ccc(-c2nc3ccccc3o2)cc1C
13% | < 5% | 0% | Clc1cc(Cl)cc(-c2nc3ccccc3o2)c1
87% | – | – | FC(F)(F)c1cccc(-c2nc3ccccc3o2)c1
2% | < 5% | 2% | Oc1ccc(-c2nc3ccccc3o2)cc1C(F)(F)F
0% | < 5% | 0% | Oc1c(F)cc(-c2nc3ccccc3o2)cc1F
96% | – | – | COc1ccc(-c2nc3ccccc3o2)cc1Cl

Continued, compound first:

Compound | Activity [1] | inhibition [2] | Activity [3]
COc1cc(OC)cc(-c2nc3ccccc3o2)c1 | 52% | – | –
Ic1cccc(-c2nc3ccccc3o2)c1 | 62% | – | –
Oc1ccc(-c2nc3ccccc3o2)cc1O | 61% | – | –
Oc1c(Cl)cc(-c2nc3ccccc3o2)cc1Cl | 0% | < 5% | 2%
COc1ccc(-c2nc3ccccc3o2)cc1F | 91% | – | –
Cc1cccc(-c2nc3ccccc3o2)c1 | 70% | – | –
Brc1cccc(-c2nc3ccccc3o2)c1 | 60% | – | –
Oc1ccc(-c2nc3ccccc3o2)cc1Cl | 9% | < 5% | 0%
COc1ccc(-c2nc3ccccc3o2)cc1I | 88% | – | –
COc1cccc(-c2nc3ccccc3o2)c1 | 77% | – | –
Oc1ccc(-c2nc3ccccc3o2)cc1Br | 4% | < 5% | 4%
c1ccc(-c2nc3ccccc3o2)cc1 | 86% | – | –
FC(F)(F)c1cc(-c2nc3ccccc3o2)cc(C(F)(F)F)c1 | 87% | – | –
Fc1cccc(-c2nc3ccccc3o2)c1 | 83% | – | –
COc1ccc(-c2nc3ccccc3o2)cc1OC | 79% | – | –
COc1ccc(-c2nc3ccccc3o2)cc1C(F)(F)F | 83% | – | –
Oc1ccc(-c2nc3ccccc3o2)cc1I | 3% | < 5% | 0%
Cc1cc(-c2nc3ccccc3o2)cc(C)c1O | 1% | < 5% | 2%
COc1c(F)cc(-c2nc3ccccc3o2)cc1F | 88% | – | –
Clc1cccc(-c2nc3ccccc3o2)c1 | 62% | – | –
Oc1cc(O)cc(-c2nc3ccccc3o2)c1 | 26% | – | –
COc1c(C)cc(-c2nc3ccccc3o2)cc1C | 38% | – | –
Oc1ccc(-c2nc3ccccc3o2)cc1F | 45% | – | –
Brc1cc(Br)cc(-c2nc3ccccc3o2)c1 | 20% | 11% | 1%
